Source: PubChem BioAssay (several laboratories)
MsrA inh = inhibitors of bovine MsrA; purified bovine MsrA, absorbance read-out; inhibition, % at 15.5 µM; 360,000 compounds, 0.75% hits; in the data active = inhibition above about 4.5%
GalR3 antagonist = human GalR3 antagonism. inhibition, % at 3 µM. HEK293 GalR3-CNG cAMP membrane potential fluorescence; galR3 body fused to GalR1 C-terminus. O60755. 360,000 compounds, 0.44% hits;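 active = inhibition above the screen-wide average plus 3 SD, cut at about 13% in these data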;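 also: forskolin and galanin both at EC90 stimulate the cells; cAMP rise reported by CNG channel membrane potential dye signal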
Target sequence (O60755 1-299 limits assumed): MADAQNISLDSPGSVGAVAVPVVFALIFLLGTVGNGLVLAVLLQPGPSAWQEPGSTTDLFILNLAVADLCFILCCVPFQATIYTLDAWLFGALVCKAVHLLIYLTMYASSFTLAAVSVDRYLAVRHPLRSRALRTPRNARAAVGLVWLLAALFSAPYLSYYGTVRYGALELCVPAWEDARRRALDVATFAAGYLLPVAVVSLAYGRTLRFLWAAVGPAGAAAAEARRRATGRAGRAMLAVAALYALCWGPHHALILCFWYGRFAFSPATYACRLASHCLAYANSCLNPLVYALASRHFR
bovine MsrA act = bovine methionine sulfoxide reductase A activation; purified bovine MsrA, absorbance read-out; 360,000 compounds, 0.3% hits; activation, % at 10.6 µM; in the data active = activation above about 7.5%
NR2E3 ag-1 = activates human NR2E3 receptor; AID 602229; 360,000 compounds, 0.35% hits; Q9Y5X4; inhibition of corepressor binding, % at 3.98 µM; CHO-S Gal4-NCOR/VP16-NR2E3 two-hybrid, luciferase;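 active = inhibition above the mean of all tested compounds plus 3 SD, cut at about 70% in these data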;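 also: higher means lower luciferase signal from less NR2E3 corepressor binding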
Target sequence (Q9Y5X4 whole entry, looked up, the tested form may be a part): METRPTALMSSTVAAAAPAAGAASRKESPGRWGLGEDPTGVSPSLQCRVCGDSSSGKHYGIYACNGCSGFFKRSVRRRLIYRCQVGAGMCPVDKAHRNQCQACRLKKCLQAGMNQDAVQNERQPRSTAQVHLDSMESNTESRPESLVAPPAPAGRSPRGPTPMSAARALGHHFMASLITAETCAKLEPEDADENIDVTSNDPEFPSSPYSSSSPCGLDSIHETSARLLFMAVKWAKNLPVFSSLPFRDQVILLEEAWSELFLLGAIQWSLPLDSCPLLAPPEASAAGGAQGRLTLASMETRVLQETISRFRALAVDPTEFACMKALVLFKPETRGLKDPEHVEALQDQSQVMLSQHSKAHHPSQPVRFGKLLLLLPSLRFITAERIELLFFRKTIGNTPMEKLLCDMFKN
NadD inh = NadD (S. aureus) enzyme inhibition | inhibition, % at 20 µM | purified NadD enzyme, colorimetric absorbance read-out | 360,000 compounds, 0.78% hits; in the data active = inhibition above about 26%
NR2E3 ag-2 = agonists of human nuclear receptor NR2E3 | Q9Y5X4 | inhibition of corepressor binding, % at 4.78 µM | AID 2300 | 320,000 compounds, 0.12% hits | GST-NR2E3/biotin-RetCOR TR-FRET, 1536-well;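 active = percent inhibition above the cutoff of mean plus 3 SD of all tested compounds, set per screening campaign, cut at about 20% in these data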
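Material: NR2E3–RetCOR corepressor complex / Incubation: Compound–protein incubation for 5 h at 4 °C / Dosing: compound at 4.8 µM, single dose / Detection: time-resolved FRET / Benchmarks: high control biotin, low control 0.6% DMSO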
NR2E3 ag confirm = confirmation of human NR2E3 agonists. shares compounds with NR2E3 ag-1. CHO-S mammalian two-hybrid NR2E3-NCOR, luciferase luminescence. inhibition, % at 3.98 µM. 2,300 compounds, 51% hits;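 active = average inhibition above a cutoff equal to the mean inhibition of all tested compounds plus one SD, cut at about 70% in these data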
GAL4-VP16 luc = counter-screen for NR2E3 agonists: GAL4-VP16 reporter inhibitors; CHO-S GAL4-VP16 luciferase reporter, luminescence; shares compounds with NR2E3 ag-1; inhibition, % at 3.98 µM; 2,300 compounds, 29% hits;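 active = mean inhibition above a cutoff equal to the average over all tested compounds plus one standard deviation, cut at about 70% in these data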;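 also: luciferase from a UAS reporter driven by GAL4-VP16 transactivation; higher means less reporter light so more repression of VP16 activity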
Each line names hits and unclear results; the compound was inactive in the other large screens (follow-up assays come after a bar, where shown). Sampled rows, rich in hits. Any-hit rate of the full collection: about 2.5%.

Cc1c(N=C2NC(=O)C(CC(=O)Nc3ccccc3)S2)c(=O)n(-c2ccccc2)n1C (stereo unspecified)	none
Cc1ccnc2c1ccc1cccnc12	NR2E3 ag-1 74 (no result: NR2E3 ag-2) | NR2E3 ag confirm inactive | GAL4-VP16 luc inactive
O=C(NNC(=O)c1ccccc1F)c1cccc(S(=O)(=O)N2CCc3ccccc32)c1	NR2E3 ag-1 81 (no result: NR2E3 ag-2) | NR2E3 ag confirm 85 | GAL4-VP16 luc 72
CCC(C)Nc1nc(-c2ccccn2)nc2ccccc12 (stereo unspecified)	NR2E3 ag-1 100 | NR2E3 ag confirm 99 | GAL4-VP16 luc inactive
O=C1C=CC2(O[C@H](c3ccccc3)[C@@H](c3ccccc3)O2)[C@H](Sc2ccccc2O)C1	GalR3 antagonist 16 (no result: NR2E3 ag-2) | NR2E3 ag confirm 92 | GAL4-VP16 luc inactive
CCNC(=O)C1(C)CCCN(CCOc2ccc(Cl)cc2)C1 (stereo unspecified)	none (no result: MsrA inh, GalR3 antagonist, NR2E3 ag-2)
COC(=O)c1ccc(N2CCC(c3cc(-c4ccc(OC)cc4)n[nH]3)CC2)c([N+](=O)[O-])c1	none
Cc1ccc2c(c1)nnn2C1CCN(S(=O)(=O)c2ccc(C(=O)N3C(C)CCCC3C)cc2)CC1 (stereo unspecified)	NR2E3 ag-1 71 | NR2E3 ag confirm 89 | GAL4-VP16 luc 71
COc1ccc(N=C2C(=Nc3ccc(OC)cc3)N(c3ccc(OC)cc3)C(=S)N2C)cc1	none (no result: MsrA inh, GalR3 antagonist)
O=C(CCCN1C(=O)S/C(=C\C=C\c2ccccc2)C1=O)Nc1ccc(C(=O)O)cc1	none | NR2E3 ag confirm inactive | GAL4-VP16 luc inactive
COc1ccc(CNc2ncnc3c2[nH]c2ccccc23)cc1	none | NR2E3 ag confirm 89 | GAL4-VP16 luc 72
Cc1nc(SCc2ccc(Cl)c(Cl)c2)ncc1C(=O)O	none | NR2E3 ag confirm inactive | GAL4-VP16 luc inactive
CC(=O)N1CCc2c(sc(NC(=O)c3ccc([N+](=O)[O-])o3)c2C#N)C1	none (no result: NR2E3 ag-2) | NR2E3 ag confirm inactive | GAL4-VP16 luc inactive
Cc1ccc(Nc2ccc3nonc3c2[N+](=O)[O-])cc1	none
O=[N+]([O-])c1cc(S(=O)(=O)N2CCCC2)ccc1N/N=C/c1ccccn1	none
COc1cc(CCc2ccccc2)c(C(=O)O)c(O)c1CC=C(C)C	NR2E3 ag-1 84.9 (no result: NR2E3 ag-2) | NR2E3 ag confirm 99.2 | GAL4-VP16 luc 78.4
O=C(NCc1ccncc1)c1cccc(S(=O)(=O)N2CCc3ccccc32)c1	none | NR2E3 ag confirm inactive | GAL4-VP16 luc inactive
C1CCN(CC2CCCCN2)CC1 (stereo unspecified)	none (no result: NR2E3 ag-2)
C=CC(=O)Nc1cccc(Oc2ccnc(Nc3ccc(N4CCN(C)CC4)cc3)n2)c1	none (no result: NR2E3 ag-2)
Cc1ccsc1-c1nc(CSCC(=O)N2CCN(c3ccccc3)CC2)c(C)o1	none (no result: GalR3 antagonist) | NR2E3 ag confirm inactive | GAL4-VP16 luc inactive
CC(C)CCN1C(=O)CSCC1(C)C(=O)NCc1ccccc1 (stereo unspecified)	none (no result: bovine MsrA act, NR2E3 ag-1, NadD inh, NR2E3 ag-2)
O=C1OC(c2ccccc2)Sc2ccccc21 (stereo unspecified)	none (no result: NR2E3 ag-2)
COc1cc(N)c(C(=O)c2nccc3cc(OC)c(OC)cc23)cc1OC	none
FC(F)(F)c1nc(N2CCCC2)ncc1-c1nnnn1-c1ccccc1	none | NR2E3 ag confirm 75 | GAL4-VP16 luc inactive
COc1ccc([N+](=O)[O-])cc1NC(=O)COC(C)=O	none
CCN(CC(=O)Nc1c(F)cccc1F)C(=O)c1nc2nccc(C)n2n1	none
O=C(COc1ccccc1)Nc1ccc2oc(=O)ccc2c1	none
N#C/C(=N\Nc1ccc(S(=O)(=O)N2CCCCCC2)cc1)C(N)=S	none
COc1cc2c(cc1OC)-c1cc(N3CCc4ccccc43)nc(=O)n1CC2	none
Cc1cccc(-c2nc(CSCC(=O)N3CCN(c4ccccn4)CC3)c(C)o2)c1	NR2E3 ag-1 78 | NR2E3 ag confirm 81 | GAL4-VP16 luc inactive
CN(CC(=O)Nc1cccc(F)c1)C(=O)c1ccc(N2CCCCC2)c([N+](=O)[O-])c1	none | NR2E3 ag confirm inactive | GAL4-VP16 luc inactive
O=C(O)CSCC(=O)Nc1ccc(C2CCCCC2)cc1	NR2E3 ag-1 72 | NR2E3 ag confirm inactive | GAL4-VP16 luc inactive
COc1ccccc1Nc1ncnc2ccc(C)cc12	none
Cc1ccc(OCCN2CCC2(C)C(=O)NCc2ccc(C(F)(F)F)cc2)cc1 (stereo unspecified)	none (no result: NR2E3 ag-2) | NR2E3 ag confirm inactive | GAL4-VP16 luc inactive
CCN(CC)c1ccc(/C=N/NC(=S)NC)c(O)c1	none | NR2E3 ag confirm inactive | GAL4-VP16 luc inactive
Cc1ccc(C)c(N2CCN(S(=O)(=O)c3csc(C(N)=O)c3)CC2)c1	none | NR2E3 ag confirm inactive | GAL4-VP16 luc inactive
N#Cc1ccc(-c2cccnc2)nc1SCC(N)=O	none
O=C(COc1ccccc1)N/N=C/c1ccc([N+](=O)[O-])o1	none
CCOC(=O)C1=C[C@@H](C(C)(C)C)N(S(=O)(=O)c2ccc([N+](=O)[O-])cc2)[C@H]1c1ccccc1	NR2E3 ag-1 70 (no result: NR2E3 ag-2) | NR2E3 ag confirm inactive | GAL4-VP16 luc inactive
Cc1cccc(N(CC(=O)NC2CCCCC2)C(=O)CCCC(=O)Nc2ccccn2)c1	none
CC(=O)c1ccc(OCc2cc(C(=O)N3CCC(c4ccncc4)CC3)no2)cc1	NR2E3 ag-1 90 | NR2E3 ag confirm 71 | GAL4-VP16 luc 74
Cc1nn(Cc2cccc(F)c2)c(C)c1NC(=O)c1ccc(COc2ccccc2Cl)cc1	NR2E3 ag-1 79.0 | NR2E3 ag confirm 93.9 | GAL4-VP16 luc inactive
O=C(Cc1ccc(S(=O)(=O)N2CCOCC2)s1)NNC(=O)c1ccccc1Cl	none
OC[C@@H]1CN(Cc2ccc(-c3ccccc3)cc2)C[C@H](n2cnc3c(NC4CCC4)ncnc32)O1	NR2E3 ag-1 80.0 (no result: NR2E3 ag-2) | NR2E3 ag confirm 91.2 | GAL4-VP16 luc 78.8
Nn1cnnc1SCC(=O)Nc1ccc(C2CCCCC2)cc1	none
O=C(Nc1cccc(S(=O)(=O)Nc2ccc(Cl)cc2)c1)c1ccc(Cl)nc1	GalR3 antagonist 73, NR2E3 ag-1 74 | NR2E3 ag confirm inactive | GAL4-VP16 luc 76
CC(C)OC(=O)CC1C(=O)NCCN1C(=S)NC(=O)c1ccccc1Cl (stereo unspecified)	none
FC(F)(F)c1cccc(NC(=S)Nc2ccc(Cl)c(Cl)c2)c1	none
COc1cc(CCc2ccccc2)c(C(=O)O)c(O)c1C/C=C(/C)CCC=C(C)C	none (no result: NR2E3 ag-2) | NR2E3 ag confirm 98.4 | GAL4-VP16 luc 71.3
Cc1ccc2c(CN(C)Cc3ccc(OC(F)F)cc3)cc(=O)oc2c1C	none | NR2E3 ag confirm inactive | GAL4-VP16 luc inactive
COc1ccc2oc(=O)c(-c3nnc(NCc4ccco4)s3)cc2c1	none
Cc1ccc(N2CCN(S(=O)(=O)c3c(C)nc4scc(C)n4c3=O)CC2)c(C)c1	none | NR2E3 ag confirm inactive | GAL4-VP16 luc inactive
COc1cc(NC(C(=O)Nc2cccc(C(C)=O)c2)c2ccccc2)cc(OC)c1OC (stereo unspecified)	none | NR2E3 ag confirm inactive | GAL4-VP16 luc inactive
O=C1C(O)CCN1C1CCCCC1 (stereo unspecified)	none (no result: NR2E3 ag-2)
O=C1NC(=O)C(c2ccc(F)cc2)N1 (stereo unspecified)	NR2E3 ag-1 107 | NR2E3 ag confirm inactive | GAL4-VP16 luc inactive
